UBC9 SUMO inh = SUMOylation inhibition | HTRF SUMOylation assay, SAE1/SAE2 + UBC9, in vitro | inhibition, % at 35 µM | 290,000 compounds, 0.36% hits; in the data active means inhibition above about 50%, passing the limit was not always enough
Target sequence (P63279 whole entry, looked up): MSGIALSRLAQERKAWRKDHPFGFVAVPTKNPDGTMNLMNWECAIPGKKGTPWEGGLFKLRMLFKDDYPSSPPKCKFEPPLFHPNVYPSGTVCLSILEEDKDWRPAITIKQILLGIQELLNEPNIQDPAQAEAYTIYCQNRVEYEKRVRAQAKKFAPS
NALP1 yeast inh = inhibitors of NALP1 inflammasome in yeast; 280,000 compounds, 0.61% hits; inhibition, % at 10 µM; S. cerevisiae NALP1/ASC/caspase-1 growth, X-gal OD620, 72 h; in the data active means inhibition mostly above about 24%, no sharp cut-off; inactive means mostly below about 32%
Mot1-301 SUMO = SUMOylation pathway inhibition by Mot1-301 growth rescue; S. cerevisiae Mot1-301 growth rescue, ATP luminescence, 38.5C; percent above DMSO median, 100 means doubled; growth rescue, % at 18.8 µM; 320,000 compounds, 1% hits;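 active means every valid replicate shows activation above 250% relative to neutral control wells; inactive means the rest, any valid replicate at or below 250%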;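 further: OY570 slx delta 5 strain wells were the positive control but not used for scaling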
DNA FID counter = displaces DNA intercalator in HCV helicase counter-screen; 290,000 compounds, 0.17% hits; DNA fluorescent intercalator displacement, fluorescence; inhibition, % at 7.9 µM; in the data active means inhibition above about 37%;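 further: 0% = vehicle and 100% = reference compound; higher means more ethidium bromide displaced from hairpin DNA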
IMP-1 inhibitor = blocks Pseudomonas aeruginosa IMP-1 metallo-beta-lactamase; purified IMP-1, nitrocefin hydrolysis, epi-absorbance fluorescence; inhibition, % at 5.6 µM; 290,000 compounds, 0.45% hits; AID 1556;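 active means inhibition above the mean plus 3 SD of all compounds in the same screening run, cut at about 4.5% in these data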;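 further: 0% = IMP-1 with DMSO and 100% = DMSO wells lacking enzyme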
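System: Purified IMP-1 | Read-out basis: Percent enzyme inhibition | Controls: IMP-1 with DMSO as 0%, enzyme-free DMSO as 100% | Replicates: One well per compound | Doses: 5.6 µM nominal single concentration | Detection: Epi-absorbance fluorescence, 480 nm excitation, 530 nm emission | Incubation: 25 °C, 15 min preincubation, 25 min reaction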
VIM-2 inhibitor = inhibitors of Pseudomonas aeruginosa VIM-2 metallo-beta-lactamase; purified VIM-2, nitrocefin hydrolysis, epi-absorbance fluorescence; inhibition, % at 5.6 µM; 290,000 compounds, 0.89% hits;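 active means inhibition above the mean of all tested compounds plus 3 SD, cutoff set per screening run, cut at about 7.5% in these data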;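 further: red hydrolysis product quenches plate fluorescence so inhibitors raise well fluorescence; 0% = enzyme with DMSO and 100% = DMSO without enzyme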
* = called active by the depositor; nt = no result shown; + = active, no number. Only some compounds are listed: those with a hit (about 2.9% of all), similar ones and a draw of the others.

SMILES	UBC9 SUMO inh	NALP1 yeast inh	Mot1-301 SUMO	DNA FID counter	IMP-1 inhibitor	VIM-2 inhibitor
CCN(CC)CCN(C(=O)C1=COCCO1)c1nc2c(OC)ccc(OC)c2s1	7.6	15.6	2.2	19.3	-3.6	8.9*
NS(=O)(=O)c1ccc(-c2ccc(/C=C3\C(=O)Nc4ccccc43)o2)cc1	-12.7	-0.2	7.0	-1.7	-0.5	0.4
CCc1ccccc1NC(=O)CNC(=O)c1ccc(-n2cncn2)c([N+](=O)[O-])c1	nt	nt	-11.1	nt	nt	nt
N=C1S/C(=C\c2cccc3ccccc23)C(=O)N1c1ccc(F)cc1	63.0*	22.2	-2.3	0.4	-3.5	-2.8
O=C(Nc1ccc(Cl)cc1)c1cc(-c2cccs2)on1	4.4	8.0	-2.6	-2.4	14.8*	-1.1
COc1ccc(CCNC(=O)c2cc3c(=O)n4cccc(C)c4nc3n(CCCN3CCOCC3)c2=N)cc1	8.1	5.0	13.0	54.5*	-3.3	7.8*
CCC(C)/C(C)=N/NC(=O)c1ccccc1OCCOc1ccccc1 (stereo not drawn)	3.9	19.1	-5.1	-11.3	-3.4	-3.9
C#CCOCCOCCOCCNc1nc(N2CCN(C(=O)C(Cc3ccc(O)cc3)n3cc(C(N)CC(C)C)nn3)CC2)nc(N2CCN(C(=O)C(Cc3cc4ccccc4[nH]3)n3cc(C(N)Cc4ccc(O)cc4)nn3)CC2)n1 (stereo not drawn)	-28.2	6.5	-5.6	39.8*	-5.2	-5.2
Cn1c(=O)c([N+](=O)[O-])c(NCCCn2ccnc2)c2ccccc21	11.0	6.0	-13.9	1.5	-1.6	7.9*
Cc1cccc(C(=O)OC(C)C(=O)Nc2ccc(S(=O)(=O)Nc3ncccn3)cc2)c1C (stereo not drawn)	nt	nt	-3.0	nt	nt	nt
O=C1CC(NS(=O)(=O)c2cccnc2)CN1c1ccccc1 (stereo not drawn)	nt	nt	-1.3	nt	nt	nt
Cc1nc(-c2ccccc2)nc(Cl)c1Cl	-9.2	33.3*	-9.2	0.0	-2.0	1.2
COc1ccc(Br)cc1S(=O)(=O)n1c([N+](=O)[O-])cnc1C	16.4	0.1	49.5	6.7	-0.8	-0.1
COc1ccccc1NC(=O)CN1CCCCC1	3.9	1.2	-17.8	-0.5	-2.8	-1.5
O=[N+]([O-])c1cc(S(=O)(=O)N2CCCCCC2)ccc1F	12.4	78.6*	577.2*	2.8	-4.1	-4.5
O=C1CN(C(=O)COC(=O)CNS(=O)(=O)/C=C/c2ccccc2)c2ccccc2N1	19.7	33.5*	-11.6	-15.6	-3.2	-4.3
COc1c(Cl)cc(Cl)cc1CNc1ccc(S(N)(=O)=O)cc1	-4.0	-0.3	326.6*	-5.8	-0.4	0.5
Cc1cc(C)c(Cc2c(C)nc3c(C(=O)NCc4ccco4)cnn3c2C)c(C)c1	-8.6	41.7*	-8.4	-3.6	-5.1	-3.5
CCOC(=O)C1CCCN(C(=O)CCn2nnnc2CN2CCOCC2)C1 (stereo not drawn)	18.6	34.7*	-18.5	-3.6	-0.5	1.1
O=S(=O)(Nc1ccncc1)c1ccc(Cl)c(Cl)c1	9.3	9.8	82.5	-2.4	-3.4	-1.6
O=C(NCCN1CCN(c2ccccc2)CC1)c1cccn2c(=O)c3cc(Cl)ccc3nc12	-10.8	15.0	-8.2	2.6	-1.8	8.2*
CC1CCCCC1NC(=O)c1cc2c(=O)n3ccccc3nc2n1C (stereo not drawn)	58.0*	12.4	-15.9	-27.7	-1.6	3.6
Cn1c(=O)c2sccc2n2c(CCCC(=O)NCc3cccnc3)nnc12	12.9	12.5	-3.5	-4.6	-2.7	11.0*
COc1ccc2cc(CO)c3cc(OC)c(OC)cc3c2c1	nt	nt	-22.2	nt	nt	nt
Cc1c(C(=O)NCc2cccs2)oc2ccc(Br)cc12	-9.3	6.7	33.4	-8.5	5.3*	1.4
SMILES	UBC9 SUMO inh	NALP1 yeast inh	Mot1-301 SUMO	DNA FID counter	IMP-1 inhibitor	VIM-2 inhibitor
CN(C(=O)c1ccc2nc(N)sc2c1)c1ccccc1	6.4	5.6	-19.0	-7.5	-1.0	-1.5
Cc1cc(C(=O)Nc2ccc(Cl)cc2)c(C)n1-c1ccccc1	87.5*	14.9	25.7	-11.6	-0.9	-1.4
O=C(O)c1ccc(N2N=C(c3ccccc3)CC2c2ccccc2)cc1 (stereo not drawn)	61.5*	21.3	9.6	-28.3	1.8	2.4
CCOc1ccc(N=c2oc3cc(O)ccc3cc2C(=O)NCC2CCCO2)cc1 (stereo not drawn)	10.9	51.7	356.7*	-1.9	-2.4	-3.4
CCOc1cccc(-c2nnc3sc(C4CCCCC4)nn23)c1	25.1	-15.3	-19.0	-7.6	-1.5	-0.4
CC(CCC(C)C(C)(C)C)[C@@H]1CC[C@H]2C3C[C@H](OS(O)(=S)=S)[C@H]4C[C@H](OS(O)(=S)=S)[C@@H](OS(O)(=S)=S)C[C@]4(C)[C@H]3CC[C@]12C (stereo partly drawn) (tested in a mixture with another compound)	nt	nt	+	nt	nt	nt
O=C(O)CCCN1C(=O)C2C3CC(C2C1=O)C1C(c2ccccc2)c2sc(=O)[nH]c2SC31 (stereo not drawn)	-20.0	24.8	755.0	-7.8	-1.6	-0.8
O=C(CCN1C(=O)[C@@H]2Cc3ccccc3CN2C1=O)N[C@H](C(=O)O)c1ccccc1	4.3	-1.6	-17.6	-18.9	-2.4	-1.4
CCC1CCCCN1CCCNC(=O)C1CCN(c2nnc(-n3cccc3)s2)CC1 (stereo not drawn)	nt	1.3	238.7	18.6	-2.0	-2.6
N=C1CCC(=N)c2c1c(O)c1ccccc1c2O	63.1*	11.8	-1.8	-7.3	2.9	3.1
C#CCOCCOCCOCCNc1nc(N2CCN(C(=O)[C@H](CCC(=O)O)n3cc(C(N)CO)nn3)CC2)nc(N2CCN(C(=O)[C@H](Cc3ccc(O)cc3)n3cc(C(N)CC(C)C)nn3)CC2)n1 (stereo partly drawn)	7.6	-16.4	19.9	9.1	-1.4	-2.4
CCN1/C(=C2\SC(=S)N(Cc3ccccc3)C2=O)Sc2ccccc21	-7.6	12.5	-13.6	-0.6	-1.6	-2.0
O=C(CSC1CC(=O)N(CCc2ccccc2)C1=O)Nc1ccc(Br)cc1 (stereo not drawn)	-14.5	12.6	22.2	-13.9	-1.6	-0.6
CC(C)(C=O)C1=CC(=O)c2ccccc2C1=O	22.5	47.7*	180.5	-0.4	-3.5	-1.5
COc1cc2c(cc1OC)C(COc1ccccc1OC)N(C(C)=O)CC2 (stereo not drawn)	1.5	25.4	186.9	-28.8	-1.8	-2.1
C=CCn1c(C)cc(C(=O)COC(=O)c2ccc(N)c([N+](=O)[O-])c2)c1C	1.7	17.2	771.2*	4.3	-2.6	-2.7
CCCCn1c(N)c(N(CC(C)C)C(=O)CSCc2c(C)noc2C)c(=O)[nH]c1=O	nt	nt	10.9	nt	nt	nt
C#CCOCCOCCOCCNc1nc(N2CCN(C(=O)C([C@@H](C)CC)n3cc(C(N)CO)nn3)CC2)nc(N2CCN(C(=O)[C@H](CCC(=O)O)n3cc(C(N)Cc4ccc(O)cc4)nn3)CC2)n1 (stereo partly drawn)	1.7	-4.3	nt	nt	nt	nt
c1ccc(OCCN2CCN(C(c3ccccc3)c3ccccc3)CC2)cc1	-19.0	12.0	-13.4	17.2	-0.1	-0.8
COc1cc(S(=O)(=O)NC(Cc2c[nH]c3ccccc23)C(=O)O)ccc1NC(C)=O (stereo not drawn)	-10.2	13.0	-3.7	1.5	5.9*	-0.8
O=c1c(-c2c(O)cc(O)c3c(=O)cc(-c4ccc(O)cc4)oc23)c(-c2ccc(O)cc2)oc2cc(O)cc(O)c12	51.8*	-3.7	-24.5	nt	nt	nt

High-throughput results (PubChem BioAssay)
